Assay results taken from ChEMBL document CHEMBL1144306, “1-Hydroxyalkyl-3-phenylthioureas as novel HDL-elevating agents” (2005).

How the values were obtained:
Type in all cases: functional
Rattus norvegicus [1] = experiment: Effect on change in body weight gain (relative to untreated control) in cholesterol fed-male rats at 60 mg/kg/day
Method in brief: (§1)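 Male Sprague–Dawley rats, six per group, on a cholic acid- and cholesterol-supplemented diet. Compounds were mixed into the diet and given ad libitum for eight days. Change in body weight gain is expressed as a percentage of untreated controls. Significance was set at p < 0.05 versus untreated controls.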

Rattus norvegicus [2] = experiment: Effect on level of triglyceride in (relative to untreated control) in cholesterol fed-male rats at 60 mg/kg/day
Method in brief: (§2)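 Serum triglycerides were measured in groups of six male Sprague–Dawley rats on a cholic acid/cholesterol-supplemented diet. Compound was dosed in the diet, ad libitum, for eight days. Results are % change relative to untreated controls, with significance at p < 0.05.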

Rattus norvegicus [3] = experiment: Effect on level of high density lipoprotein cholesterol (relative to untreated control) in cholesterol fed-male rats at 60 mg/kg/day
Method in brief: (§3)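 Cholic acid/cholesterol-fed male Sprague–Dawley rats (n = 6 per group) were dosed via diet ad libitum for eight days. Lipoproteins were separated by ultracentrifugation and HDL cholesterol was quantified by an enzymatic colorimetric method. Values are % change relative to untreated controls, with significance at p < 0.05. Gemfibrozil was the internal positive control.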

Rattus norvegicus [4] = experiment: Effect on level of apolipoprotein (Apo) AI (relative to untreated control) in cholesterol fed-male rats at 60 mg/kg/day
Method in brief: (§4)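 Six male Sprague–Dawley rats per group, fed a cholic acid/cholesterol-supplemented diet, received compound in the diet ad libitum for eight days. Serum Apo A–I was measured by SDS-PAGE or by rat competition ELISA and reported as % change versus untreated controls (p < 0.05). Gemfibrozil was the internal positive control in each study.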

Rattus norvegicus [5] = experiment: Effect on level of total cholesterol (relative to untreated control) in cholesterol fed-male rats at 60 mg/kg/day
Method in brief: (§5)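 Male Sprague–Dawley rats (groups of six) fed a cholic acid- and cholesterol-supplemented diet; compound mixed into the diet, given ad libitum for eight days. Lipoproteins were separated by ultracentrifugation, and cholesterol was measured by an enzymatic colorimetric method. Results are % change versus untreated controls, with significance at p < 0.05.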

Rattus norvegicus [6] = experiment: Effect on level of total cholesterol (relative to untreated control) in cholesterol fed-male rats at 80 mg/kg/day; method in brief: as §5
Rattus norvegicus [7] = experiment: Effect on level of triglyceride in (relative to untreated control) in cholesterol fed-male rats at 80 mg/kg/day
Method in brief: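 Compound given in diet ad libitum for eight days to groups of six male Sprague–Dawley rats on a cholic acid and cholesterol-supplemented diet. Serum triglycerides expressed as % change relative to untreated controls, with significance at p < 0.05. Gemfibrozil served as internal positive control within each study.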

Rattus norvegicus [8] = experiment: Effect on change in body weight gain (relative to untreated control) in cholesterol fed-male rats at 80 mg/kg/day; method in brief: as §1
Rattus norvegicus [9] = experiment: Effect on level of apolipoprotein (Apo) AI (relative to untreated control) in cholesterol fed-male rats at 80 mg/kg/day; method in brief: as §4
Rattus norvegicus [10] = experiment: Effect on level of high density lipoprotein cholesterol (relative to untreated control) in cholesterol fed-male rats at 80 mg/kg/day; method in brief: as §5
Rattus norvegicus [11] = experiment: Effect on level of total cholesterol (relative to untreated control) in cholesterol fed-male rats at 68 mg/kg/day; method in brief: as §5
Rattus norvegicus [12] = experiment: Effect on level of apolipoprotein (Apo) AI (relative to untreated control) in cholesterol fed-male rats at 68 mg/kg/day; method in brief: as §4
Rattus norvegicus [13] = experiment: Effect on change in body weight gain (relative to untreated control) in cholesterol fed-male rats at 68 mg/kg/day; method in brief: as §1
Rattus norvegicus [14] = experiment: Effect on level of high density lipoprotein cholesterol (relative to untreated control) in cholesterol fed-male rats at 68 mg/kg/day; method in brief: as §5
Rattus norvegicus [15] = experiment: Effect on level of triglyceride in (relative to untreated control) in cholesterol fed-male rats at 68 mg/kg/day; method in brief: as §2
Rattus norvegicus [16] = experiment: Effect on level of total cholesterol (relative to untreated control) in cholesterol fed-male rats at 75 mg/kg/day; method in brief: as §5
Rattus norvegicus [17] = experiment: Effect on change in body weight gain (relative to untreated control) in cholesterol fed-male rats at 75 mg/kg/day; method in brief: as §1
Rattus norvegicus [18] = experiment: Effect on level of apolipoprotein (Apo) AI (relative to untreated control) in cholesterol fed-male rats at 75 mg/kg/day; method in brief: as §4
Rattus norvegicus [19] = experiment: Effect on level of triglyceride in (relative to untreated control) in cholesterol fed-male rats at 75 mg/kg/day; method in brief: as §2
Rattus norvegicus [20] = experiment: Effect on level of high density lipoprotein cholesterol (relative to untreated control) in cholesterol fed-male rats at 75 mg/kg/day; method in brief: as §5
Rattus norvegicus [21] = experiment: Effect on change in body weight gain (relative to untreated control) in cholesterol fed-male rats at 50 mg/kg/day; method in brief: as §1
Rattus norvegicus [22] = experiment: Effect on level of triglyceride in (relative to untreated control) in cholesterol fed-male rats at 50 mg/kg/day; method in brief: as §2
Rattus norvegicus [23] = experiment: Effect on level of total cholesterol (relative to untreated control) in cholesterol fed-male rats at 50 mg/kg/day; method in brief: as §5
Rattus norvegicus [24] = experiment: Effect on level of high density lipoprotein cholesterol (relative to untreated control) in cholesterol fed-male rats at 50 mg/kg/day; method in brief: as §3
Rattus norvegicus [25] = experiment: Effect on level of apolipoprotein (Apo) AI (relative to untreated control) in cholesterol fed-male rats at 50 mg/kg/day; method in brief: as §4
Rattus norvegicus [26] = experiment: Effect on level of apolipoprotein (Apo) AI (relative to untreated control) in cholesterol fed-male rats at 74 mg/kg/day; method in brief: as §4
Rattus norvegicus [27] = experiment: Effect on change in body weight gain (relative to untreated control) in cholesterol fed-male rats at 74 mg/kg/day; method in brief: as §1
Rattus norvegicus [28] = experiment: Effect on level of high density lipoprotein cholesterol (relative to untreated control) in cholesterol fed-male rats at 74 mg/kg/day; method in brief: as §5
Rattus norvegicus [29] = experiment: Effect on level of total cholesterol (relative to untreated control) in cholesterol fed-male rats at 74 mg/kg/day; method in brief: as §5
Rattus norvegicus [30] = experiment: Effect on level of triglyceride in (relative to untreated control) in cholesterol fed-male rats at 74 mg/kg/day; method in brief: as §2
Rattus norvegicus [31] = experiment: Effect on level of apolipoprotein (Apo) AI (relative to untreated control) in cholesterol fed-male rats at 51 mg/kg/day; method in brief: as §4
Rattus norvegicus [32] = experiment: Effect on change in body weight gain (relative to untreated control) in cholesterol fed-male rats at 51 mg/kg/day; method in brief: as §1
Rattus norvegicus [33] = experiment: Effect on level of triglyceride in (relative to untreated control) in cholesterol fed-male rats at 51 mg/kg/day; method in brief: as §2
Rattus norvegicus [34] = experiment: Effect on level of total cholesterol (relative to untreated control) in cholesterol fed-male rats at 51 mg/kg/day; method in brief: as §5
Rattus norvegicus [35] = experiment: Effect on level of high density lipoprotein cholesterol (relative to untreated control) in cholesterol fed-male rats at 51 mg/kg/day; method in brief: as §3

OCC/N=C(\S)Nc1cc(Cl)cc(Cl)c1
Activity (Rattus norvegicus [1]): -90% | Activity (Rattus norvegicus [2]): -35% | Activity (Rattus norvegicus [3]): 50% | Activity (Rattus norvegicus [4]): 48% | Activity (Rattus norvegicus [5]): 9%

Cc1ccc(Cl)cc1/N=C(\S)NC(C)(C)CO
Activity (Rattus norvegicus [6]): -13% | Activity (Rattus norvegicus [7]): -15% | Activity (Rattus norvegicus [8]): -23% | Activity (Rattus norvegicus [9]): 23% | Activity (Rattus norvegicus [10]): 58%

Cc1ccc(Cl)cc1N/C(S)=N/C[C@H](C)O
Activity (Rattus norvegicus [11]): 30% | Activity (Rattus norvegicus [12]): 8% | Activity (Rattus norvegicus [13]): -68% | Activity (Rattus norvegicus [14]): 33% | Activity (Rattus norvegicus [15]): -75%

OCC/N=C(\S)Nc1cc(Cl)ccc1Cl
Activity (Rattus norvegicus [11]): 21% | Activity (Rattus norvegicus [12]): 36% | Activity (Rattus norvegicus [13]): -66% | Activity (Rattus norvegicus [14]): 71% | Activity (Rattus norvegicus [15]): -13%

Cc1ccc(Cl)cc1/N=C(\S)N(C)CCO
Activity (Rattus norvegicus [16]): 29% | Activity (Rattus norvegicus [17]): -31% | Activity (Rattus norvegicus [18]): 40% | Activity (Rattus norvegicus [19]): -47% | Activity (Rattus norvegicus [20]): 100%

Cc1ccc(Cl)cc1N/C(S)=N/[C@H](C)CO
Activity (Rattus norvegicus [16]): 85% | Activity (Rattus norvegicus [17]): -4% | Activity (Rattus norvegicus [18]): 6% | Activity (Rattus norvegicus [19]): -23% | Activity (Rattus norvegicus [20]): 13%

Cc1ccc(C)c(OCCCC(C)(C)C(=O)O)c1 [GEMFIBROZIL]
Activity (Rattus norvegicus [21]): 2% | Activity (Rattus norvegicus [22]): -29% | Activity (Rattus norvegicus [23]): -23% | Activity (Rattus norvegicus [24]): 104% | Activity (Rattus norvegicus [25]): 54%

Cc1ccc(Cl)cc1/N=C(\S)NCCCO
Activity (Rattus norvegicus [26]): 24% | Activity (Rattus norvegicus [27]): -63% | Activity (Rattus norvegicus [28]): 82% | Activity (Rattus norvegicus [29]): 3% | Activity (Rattus norvegicus [30]): -80%

Cc1ccccc1/N=C(\S)NCCO
Activity (Rattus norvegicus [31]): -18% | Activity (Rattus norvegicus [32]): -138% | Activity (Rattus norvegicus [33]): -51% | Activity (Rattus norvegicus [34]): 66% | Activity (Rattus norvegicus [35]): 3%

OCC/N=C(\S)Nc1cccc(C(F)(F)F)c1
Activity (Rattus norvegicus [11]): 44% | Activity (Rattus norvegicus [12]): 36% | Activity (Rattus norvegicus [13]): -76% | Activity (Rattus norvegicus [14]): 66% | Activity (Rattus norvegicus [15]): -15%
